Assay results reported in ChEMBL document CHEMBL1154198, “Chemical genetics of Plasmodium falciparum” (Nature, 2010).
pEC50: −log10 of the molar value.

Legend:
Plasmodium falciparum [1] = assay: ST_JUDE: Plasmodium falciparum 3D7 EC50 (uM) as measured by SYBR green dye; assay type: functional, organism-based
Plasmodium falciparum [2] = assay: ST_JUDE: Plasmodium falciparum K1 EC50 (uM) as measured by SYBR green dye; assay type: functional, organism-based
Plasmodium falciparum [3] = assay: ST_JUDE: Cytotoxicity against Plasmodium falciparum 3D7; assay type: functional, organism-based
Method in brief: (§1)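 Asexual P. falciparum grown in human erythrocytes, exposed to compounds for 72 h, and growth read as the DNA quantity in treated versus control cultures. Dose-response run at 12 concentrations from 10 μM to 5 nM.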

Plasmodium falciparum [4] = assay: ST_JUDE: Cytotoxicity against Plasmodium falciparum K1; assay type: functional, organism-based; method in brief: as §1
Plasmodium falciparum [5] = assay: ST_JUDE: Cytotoxicity against Plasmodium falciparum V1/S; assay type: functional, organism-based
Toxoplasma gondii = assay: ST_JUDE: Growth inhibition of to Toxoplasma gondii, in human U-2OS cells, as measured by luciferase.; assay type: functional, organism-based; settings: RH, U2OS
Method in brief: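 T. gondii parasites engineered to express luciferase; drug sensitivity read by luminescence.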

Trypanosoma brucei = assay: ST_JUDE: Cytotoxicity using luciferase to measure ATP as an indicator of the viability of Trypanosoma brucei; assay type: functional, organism-based
Leishmania major = assay: ST_JUDE: Cytotoxicity using Alamar Blue to measure viability of Leishmania major; assay type: functional, organism-based
Method in brief: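 L. major promastigotes; drug susceptibility read with Alamar Blue.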

[6] = ST_JUDE: Cytotoxicity using luciferase to measure ATP as an indicator of the viability of human foreskin fibroblast cells (BJ); assay type: toxicity, cell-based
[7] = ST_JUDE: Cytotoxicity using luciferase to measure ATP as an indicator of the viability of human epithelial hepatocellular carcinoma cells (HepG2); assay type: toxicity, cell-based
[8] = ST_JUDE: Cytotoxicity using luciferase to measure ATP as an indicator of the viability of human epithelial embryonic kidney cells (HEK293); assay type: toxicity, cell-based
[9] = ST_JUDE: Cytotoxicity using luciferase to measure ATP as an indicator of the viability of human Burkitt''s lymphoma lymphoblast cells (Raji); assay type: toxicity, cell-based
Plasmodium falciparum [10] = assay: ST_JUDE: Cytotoxicity against Plasmodium falciparum W2; assay type: functional, organism-based
Plasmodium falciparum [11] = assay: ST_JUDE: Cytotoxicity against Plasmodium falciparum SB-A6; assay type: functional, organism-based
Plasmodium falciparum [12] = assay: ST_JUDE: Cytotoxicity against Plasmodium falciparum D10 transfected with yeast DHOD; assay type: functional, organism-based
Plasmodium falciparum [13] = assay: ST_JUDE: Cytotoxicity against Plasmodium falciparum Dd2; assay type: functional, organism-based

| Structure (SMILES) | pEC50 (Plasmodium falciparum [1]) | pEC50 (Plasmodium falciparum [2]) | further results |
| --- | --- | --- | --- |
| Cc1ccc2nc(Nc3nc(O)c4ccccc4n3)nc(C)c2c1 | 5.20 | 5.34 |  |
| O=C(NC(c1cccc([N+](=O)[O-])c1)c1cc(Cl)c2cccnc2c1O)c1cccnc1 (configuration not stated) | 5.33 | 5.56 |  |
| CCOc1ccc(-c2nonc2NC(=O)CC(C)C)cc1OCC | 5.50 | 5.42 |  |
| O=[N+]([O-])c1ccc2c(c1)c1ccccc1n2Cc1ccccc1O | 5.90 | 5.90 | pEC50 (Plasmodium falciparum [3]): 5.88; pEC50 (Plasmodium falciparum [4]): 5.97; pEC50 (Plasmodium falciparum [5]): < 5.04; pEC50 (Toxoplasma gondii): < 4.71; pEC50 (Trypanosoma brucei): 4.61; pEC50 (Leishmania major): < 4.82; pEC50 [6]: < 4.45; pEC50 [7]: < 4.45; pEC50 [8]: < 4.45; pEC50 [9]: 4.74; pEC50 (Plasmodium falciparum [10]): 5.43; pEC50 (Plasmodium falciparum [11]): 5.63; pEC50 (Plasmodium falciparum [12]): 5.74 |
| O=C(Nc1ccccc1-c1nc2ccccc2s1)C(Cl)(Cl)Cl | < 4.82 | 5.57 |  |
| CCCCCCCCn1ccc(=N)cc1 | 5.66 | 5.85 |  |
| CC(C)(C)NC(=O)c1cn(C2CCCCC2)cc(C(=O)NC2CCN(Cc3ccccc3)C2)c1=O (configuration not stated) | 6.18 | 5.39 | pEC50 (Plasmodium falciparum [3]): 6.10; pEC50 (Plasmodium falciparum [4]): 5.70; pEC50 (Plasmodium falciparum [5]): 5.31; pEC50 (Toxoplasma gondii): < 4.80; pEC50 (Trypanosoma brucei): 4.70; pEC50 (Leishmania major): < 4.91; pEC50 [6]: < 4.54; pEC50 [7]: < 4.54; pEC50 [8]: < 4.54; pEC50 [9]: < 4.54; pEC50 (Plasmodium falciparum [13]): 6.30; pEC50 (Plasmodium falciparum [10]): 5.67; pEC50 (Plasmodium falciparum [11]): 6.15; pEC50 (Plasmodium falciparum [12]): 5.82 |
| CC(C)CN1C(=O)c2ccccc2C(C(=O)Nc2cccc(C(F)(F)F)c2)C1c1cccs1 (configuration not stated) |  |  | pEC50 (Toxoplasma gondii): < 4.59; pEC50 (Trypanosoma brucei): 5.48; pEC50 (Leishmania major): < 4.69; pEC50 [6]: < 4.33; pEC50 [7]: 4.42; pEC50 [8]: < 4.33; pEC50 [9]: < 4.33 |
| Cc1cc(Nc2ccc(C)c(F)c2)n2nc(C)nc2n1 | 5.89 | 5.51 |  |
| CN1C=CC(=Cc2sc3ccccc3[n+]2C)C=C1 | 6.06 | 6.41 |  |
| O=C1CC(C(=O)N2CCC(c3nc(-c4cccnc4)ncc3-c3ccccc3)CC2)c2ccccc21 (configuration not stated) | 5.56 | 5.39 |  |
| Cc1ccc(C(C)C)c(OCc2nc3ccccc3n2C)c1 | < 4.82 | < 4.82 |  |
| CCc1ccc(NC(=O)C2c3cc(OC)c(OC)cc3C(=O)N(C)C2c2cccs2)cc1 (configuration not stated) | 5.45 | 5.42 |  |
| COc1cccc(C2C(C(=O)Nc3ccccc3C)=C(C)Nc3nnnn32)c1 (configuration not stated) | < 4.82 | < 4.82 |  |
| O=C1CC(O)(C(F)(F)C(F)(F)F)Oc2ccccc21 (configuration not stated) | 5.59 | 5.61 |  |
| Cc1ccccc1NC(=O)Nc1ccnn1C1CCN(Cc2ccc(OC(C)C)cc2)CC1 | 5.17 | < 4.82 |  |

| Structure (SMILES) | pEC50 (Plasmodium falciparum [1]) | pEC50 (Plasmodium falciparum [2]) | further results |
| --- | --- | --- | --- |
| CCOC(=O)c1ccc(NC(=O)c2cc([N+](=O)[O-])ccc2NC(=O)CNC2CCN(Cc3ccccc3)CC2)cc1 | 5.90 | 5.43 |  |
| CC(=O)OCCCCCCCCCCC[N+]1(C)CCCCC1 | < 4.82 | 5.26 |  |
| CC(C)(C)c1ccc(O)c(CN2CCN(c3ccccc3)CC2)c1 | 5.96 | 6.29 |  |
| Oc1ccc(I)cc1/C=C/c1cc(O)c2ccccc2n1 | < 4.82 | 5.27 |  |
| S=C(N/N=C(/c1ccccc1)c1ccccn1)Nc1ccccc1 | 6.50 | 6.32 |  |
| CCN1CCN(CCNC(=O)c2ccc(/C=C3/Sc4ccccc4N(Cc4cccc(Cl)c4)C3=O)cc2)CC1 | < 4.82 | < 4.82 |  |
| CCOc1ccccc1C(=O)Nc1cc2c3c(c1)CCN3C(=O)CC2 | < 4.82 | < 4.82 |  |
| C=CCn1c(=N)n(CC(O)COc2cccc(C)c2)c2ccccc21 (configuration not stated) | 5.15 | < 4.82 |  |
| CN(C)CCNC(=O)c1[nH]c2ccccc2c1Sc1ccc(Cl)cc1 | 5.34 | 5.46 |  |
| CCN(CC)CCNC(=O)c1cc2c(-c3cccc(OC)c3)nn(C)c2s1 | 5.39 | < 4.82 |  |
| COc1cccc(NC(=O)C2c3ccccc3C(=O)N(CC(C)C)C2c2cccs2)c1 (configuration not stated) | 6.76 |  | pEC50 (Toxoplasma gondii): < 4.65; pEC50 (Trypanosoma brucei): 5.12; pEC50 (Leishmania major): < 4.76; pEC50 [6]: < 4.39; pEC50 [7]: < 4.39; pEC50 [8]: < 4.39; pEC50 [9]: < 4.39 |
| Cc1ccccc1-c1cnc(-c2cccnc2)nc1C1CCN(C(=O)CCCc2cccs2)CC1 | 5.24 | 5.34 |  |
| Cn1c(-c2ccc(F)cc2)[n+](C)c2ccccc21 | 5.73 | 5.42 |  |
| COC(=O)Nc1ccc(S(=O)(=O)ON=C2C=C(C(C)(C)C)C(=O)C(C(C)(C)C)=C2)cc1 | 5.16 | 6.41 |  |
| Cc1cc(O)nc(Nc2nc(C)c3cccc(C)c3n2)n1 | < 4.82 | < 4.82 |  |
| CCOC(=O)c1cccc(NC(=O)CC2C(=O)N(c3ccc(F)cc3)C(=O)N2C2CCCC2)c1 (configuration not stated) | 6.46 | 6.01 |  |
